Laboratory results reported in ChEMBL document CHEMBL4251658, “Cytotoxic and Noncytotoxic Metabolites from Teratosphaeria sp. FL2137, a Fungus Associated with Pinus clausa” (J Nat Prod, 2018).

Experiments:
Type in all cases: functional, cell-based
NCI-H460 = experiment: Cytotoxicity against human NCI-H460 cells by resazurin dye based Alamar blue assay
How it was run: (§1)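 Resazurin-based colorimetric (Alamar Blue) read-out of in vitro cytotoxicity in human cancer lines: NCI-H460 non-small-cell lung, SF-268 CNS glioma, MCF-7 breast, PC-3M metastatic prostate adenocarcinoma, MDA-MB-231 breast adenocarcinoma. Doxorubicin served as positive control and DMSO as negative control. Run in triplicate. Compounds tested up to 5.0 μM; IC50 values derived.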

MDA-MB-231 = experiment: Cytotoxicity against human MDA-MB-231 cells by resazurin dye based Alamar blue assay; how it was run: as §1
PC-3M = experiment: Cytotoxicity against human PC3M cells by resazurin dye based Alamar blue assay; how it was run: as §1
SF-268 = experiment: Cytotoxicity against human SF268 cells by resazurin dye based Alamar blue assay; how it was run: as §1
MCF7 = experiment: Cytotoxicity against human MCF7 cells by resazurin dye based Alamar blue assay; how it was run: as §1

SMILES | IC50 (NCI-H460) [µM] | IC50 (MDA-MB-231) [µM] | IC50 (PC-3M) [µM] | IC50 (SF-268) [µM] | IC50 (MCF7) [µM]
COc1cccc2c1C(=O)c1c(O)c3c(c(O)c1C2=O)C[C@@](O)(C(=O)CO)C[C@@H]3O[C@H]1C[C@H](N)[C@H](O)[C@H](C)O1 [DOXORUBICIN] | 0.4 | 0.6 | 0.2 | – | –
COc1cc(O)c2c(c1)C(=O)C(C)=CC2=O | > 5 | 1.2 | 4.9 | > 5 | 3.1
COc1cc(O)c2c(c1)C(=O)c1cocc1C2=O [MONOSPORASCONE] | > 5 | 3.8 | > 5 | > 5 | > 5
